Test [1] is described as follows: inhibitors of TNFa-induced NFkB p65 translocation, primary screen, imaging, HUVEC, MLSMR starter and 10KST1 sets (AID 438;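 active means inhibition above 20% together with a positive visual image hit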;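 further: compound added about 3h40 before a 20 min TNFalpha stimulation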;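 on inhibition: signal is the nuclear over cytoplasmic p65 intensity ratio per well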). Conditions: HUVEC TNFa-induced p65 nuclear translocation; cell count: measured here: nuclei count (cytotoxicity indicator), at 2.08 µM; inhibition: at 2 µM, stronger effect = higher value, 0% TNFa-plus-vehicle, 100% no-TNFa wells.
Test [2] can be described thus: reduction of polyQ htt aggregates in cells – imaging, exon1htt(103Q)mCFP cells, high-content imaging, primary screen (AID 483;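 active means visual image review flags a hit and inhibition of aggregation exceeds 20%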;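 further: compound exposure lasted 3 days before fixation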;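 on nuclei count: percent of the per-plate median nuclei count of sample wells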). Conditions: exon1htt(103Q)mCFP cell line, aggregate imaging, at 2 µM; inhibition of aggregation: stronger effect = higher value; nuclei count: measured here: cell count, toxicity.
Test [3] can be described thus: endothelial E-selectin expression blockers – imaging, HUVEC, immunofluorescence, MLSMR starter and 10KST1 sets, primary screen (AID 487;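 active means visually confirmed hit in the image check and inhibition above 20%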;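 on inhibition: signal is fraction of cell area covered by stained E-selectin grains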;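 on nuclei count: 100% = median nuclei count of all wells on the same plate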). Conditions: HUVEC TNFalpha-induced E-selectin immunofluorescence imaging, at 2 µM; inhibition: stronger effect = higher value; nuclei count: measured here: cell number, toxicity.
Test [4] addresses Voltage-gated potassium channel subunit beta-2 (Rattus norvegicus) (UniProt P62483). Put plainly: inhibitors of rat Kvbeta2 reductase activity – biochemical, NADPH fluorescence, primary screen (AID 622;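 active means fluorescence slope higher than the sample average by over 3 SD, cut at about -0.22 in these data, passing the limit was not always enough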;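 further: slope of raw intensity against log time taken from 70 to 1610 s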). The settings on record: recombinant KvBeta, 4-cyanobenzaldehyde reduction, at 10 µM, stronger effect = higher value.
Test [5] has the same target. Put plainly: enhancers of rat Kvbeta2 NADPH turnover – biochemical, NADPH fluorescence, primary screen (AID 623).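 Further: fluorescence intensity change per second fitted from 20 to 320 s.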 The settings on record: Recombinant KvBeta, NADPH fluorescence decrease slope, 10 min; at 10 µM; stronger effect = lower value.
Test [6] deals with Muscarinic acetylcholine receptor M4 (Homo sapiens) (UniProt P08173). Nature of the test: M4-linked GIRK flux change, two-sided – cell-based, HEK293 M4/GIRK, thallium flux, BTC-AM, M4 allosteric agonist project, primary screen (AID 625;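 active means fluorescence slope after compound addition differing from the mean of all tested samples at 99.7% confidence, mostly higher but some lower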;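 further: thallium influx through GIRK channels coupled to M4 in HEK293 cells with BTC-AM dye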). Conditions: at 10 µM, actives lie on both sides. The essentials: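 Material – HEK293 cells with M4 receptor and GIRK channels · Buffer or medium – pH 7.3 thallium assay buffer · Doses – one dose, 10 µM final · Timing – cells overnight at 37 °C, BTC-AM loading 1 h, reads 2 min total · Measured by – kinetic fluorescence with BTC-AM dye · Controls – carbachol and DMSO controls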
Sequence of Muscarinic acetylcholine receptor M4 (Homo sapiens) (P08173 whole entry, looked up): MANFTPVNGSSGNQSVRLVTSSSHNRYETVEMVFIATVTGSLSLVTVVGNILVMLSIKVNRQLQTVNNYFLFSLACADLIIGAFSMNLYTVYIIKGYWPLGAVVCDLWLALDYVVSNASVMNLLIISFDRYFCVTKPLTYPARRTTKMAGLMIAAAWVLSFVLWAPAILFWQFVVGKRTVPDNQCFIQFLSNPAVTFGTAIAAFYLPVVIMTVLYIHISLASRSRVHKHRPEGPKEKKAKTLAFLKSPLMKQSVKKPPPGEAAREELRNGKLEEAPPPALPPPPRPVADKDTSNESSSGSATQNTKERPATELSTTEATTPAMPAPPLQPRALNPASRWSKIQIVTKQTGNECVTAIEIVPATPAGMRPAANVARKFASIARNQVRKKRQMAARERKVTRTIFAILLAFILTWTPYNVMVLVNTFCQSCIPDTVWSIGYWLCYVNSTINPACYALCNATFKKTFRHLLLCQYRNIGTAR

A short description of test [7]: blockers of RIG-like receptor reporter activation – cell-based, Sendai virus stimulus, luciferase, 10K MLSCN set, TLR/RLR signaling modifier project, primary screen (AID 602276;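 active means inhibition at or above 50% at 10 µM; inactive means inhibition below 50%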;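 further: firefly luciferase from ISG56 promoter only with Renilla not read in this screen; 0% = Sendai virus plus DMSO and 100% = medium plus DMSO without virus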). The settings on record: HEK293 RL24 IRF3 luciferase reporter, at 10 µM, stronger effect = higher value.
The nature of test [8]: TLR3 IRF3 reporter activation blockers – cell-based, poly I:C stimulus, luciferase, 10K MLSCN set, primary screen (AID 602277;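 active means inhibition of the reporter signal at or above 50%; inactive means inhibition below 50%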). Conditions: HEK293-TLR3 RL24 IRF3 luciferase reporter, at 10 µM, stronger effect = higher value.

Active and inactive are the calls of the source.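 How the source made its calls, unless noted: active means NADPH fluorescence slope more negative than the mean of all samples by about 3 SD, 99.7% confidence; inactive means the rest.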

Sequence of Voltage-gated potassium channel subunit beta-2 (Rattus norvegicus) (P62483 whole entry, looked up): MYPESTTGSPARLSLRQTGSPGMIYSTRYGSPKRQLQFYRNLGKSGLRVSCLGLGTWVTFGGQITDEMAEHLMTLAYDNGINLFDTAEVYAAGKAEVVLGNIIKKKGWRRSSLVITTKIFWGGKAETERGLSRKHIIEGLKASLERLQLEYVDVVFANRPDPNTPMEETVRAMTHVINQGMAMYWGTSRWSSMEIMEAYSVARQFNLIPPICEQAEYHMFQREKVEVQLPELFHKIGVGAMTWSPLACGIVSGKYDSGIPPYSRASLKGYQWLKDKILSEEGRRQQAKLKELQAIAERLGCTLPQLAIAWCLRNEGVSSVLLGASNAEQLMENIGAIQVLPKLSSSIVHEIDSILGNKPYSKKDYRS

Regarding `COc1cc2c(OC)cccc2cc1C(=O)O`, the cell count in test [1] came to 383. Also, the inhibition in test [1] is -1.9% (inactive); in test [3], -12.2% (inactive); in test [7] it was 18.2% (inactive); in test [8] it was 8.81% (inactive). Besides, the inhibition of aggregation in test [2] is -13.5% (inactive). Also, the nuclei count came out at 102% in test [2] and 92.7% in test [3]. The fluorescence slope is -0.429 (inactive) in test [4] and 0.0045 (inactive) in test [6]. In addition, the NADPH fluorescence slope in test [5] was -5.9e-06 (inactive).
On to `Cc1ccc(S(=O)(=O)n2nc(OC(=O)c3ccco3)cc2N)cc1`, for which the cell count in test [1] is 512. Further, the inhibition in test [1] was -8.3% (inactive); in test [3], -8.9% (inactive); in test [7] it was -8.24% (inactive); in test [8], -6.95% (inactive). For the same molecule, the inhibition of aggregation in test [2] is -12% (inactive). Further, the nuclei count was found to be 115% in test [2] and 150% in test [3]. Further, the fluorescence slope in test [4] was -0.554 (inactive); in test [6], 0.00488 (inactive). The NADPH fluorescence slope in test [5] was -9.4e-05 (inactive).
As to `CC1CCCC(C(=O)OCc2ccccc2)N1` (centres undefined), the cell count in test [1] was determined as 551. For the same molecule, the inhibition in test [1] was -10.9% (inactive); in test [3], -120% (inactive); in test [7] it was 13.2% (inactive); in test [8], 20.1% (inactive). Further, the inhibition of aggregation in test [2] was -31.2% (inactive). The nuclei count in test [2] worked out at 113%; in test [3], 122%. The fluorescence slope in test [4] was -0.389 (inactive); in test [6], 0.00626 (inactive). Further, the NADPH fluorescence slope in test [5] is 3.2e-05 (inactive).
Turning to `COCCNC(=O)c1ccc(Cl)c(Cl)c1`, the cell count in test [1] stood at 283. Besides, the inhibition in test [1] is -9.1% (inactive); in test [3], 4.3% (inactive); in test [7], -9.14% (inactive); in test [8] it was -8.45% (inactive). Also, the inhibition of aggregation in test [2] is -23.9% (inactive). Further, the nuclei count was found to be 119% in test [2] and 116% in test [3]. The values for the fluorescence slope in test [4] and in test [6] were -0.486 (inactive) and 0.00569 (inactive), respectively. For the same molecule, the NADPH fluorescence slope in test [5] is -4.2e-05 (inactive).
For `CN1CCN(CCCNC(=O)C2CC(=O)N(C3CCCCC3)C2)CC1` (centres undefined), the cell count in test [1] came out at 259. For the same molecule, the inhibition in test [1] was -1.7% (inactive); in test [3], 15.5% (inactive); in test [7] it was 14.4% (inactive); in test [8] it was 13.7% (inactive). Also, the inhibition of aggregation in test [2] was 2.4% (inactive). Moreover, the values for the nuclei count in test [2] and in test [3] were 98% and 89.4%, respectively. The fluorescence slope in test [4] is -0.548 (inactive); in test [6], 0.00645 (inactive). For the same molecule, the NADPH fluorescence slope in test [5] was -4.3e-05 (inactive).
For `Cc1cc(O)c(NC(=O)c2ccc(Br)o2)cc1C`, the cell count in test [1] was found to be 394. The inhibition in test [1] was 5.5% (inactive); in test [3] it was -6.8% (inactive); in test [7], 8.6% (inactive); in test [8], -53.5% (inactive). The inhibition of aggregation in test [2] is -12.4% (inactive). The nuclei count came out at 103% in test [2] and 116% in test [3]. In addition, the figures for the fluorescence slope in test [4] and in test [6] were -0.299 (inactive) and 0.00583 (inactive), respectively. Moreover, in test [5], the NADPH fluorescence slope is -6.1e-05 (inactive).
Take `COc1ccc(C2C(C(=O)c3sc(C)nc3C)=C(O)C(=O)N2CCN2CCOCC2)cc1` (centres undefined): the cell count in test [1] came out at 438. Moreover, the inhibition in test [1] is 4.5% (inactive); in test [3], 31.3% (inactive); in test [7] it was 4% (inactive); in test [8], 1.15% (inactive). The inhibition of aggregation in test [2] was 0.7% (inactive). Also, the values for the nuclei count in test [2] and in test [3] were 107% and 84.8%, respectively. Also, the values for the fluorescence slope in test [4] and in test [6] were -0.531 (inactive) and 0.00651 (inactive), respectively. For the same molecule, in test [5], the NADPH fluorescence slope was -5.5e-05 (inactive).
Consider `CNC(=O)c1ccccc1NC(=O)c1c(O)c2c([nH]c1=O)CCCC2`, for which the cell count in test [1] amounted to 433. The inhibition in test [1] was 16.6% (inactive); in test [3], -19.5% (inactive); in test [7] it was 4.16% (inactive); in test [8], 16.9% (inactive). Besides, the inhibition of aggregation in test [2] is -9.3% (inactive). Further, the results for the nuclei count in test [2] and in test [3] were 98.8% and 108%, respectively. Besides, the figures for the fluorescence slope in test [4] and in test [6] were -0.47 (inactive) and 0.00682 (inactive), respectively. In test [5], the NADPH fluorescence slope was -5.8e-05 (inactive).
Take `COc1ccc(N2CCN(C(=O)CSc3nnc4n3C(C)(C)Cc3ccccc3-4)CC2)cc1`: the cell count in test [1] came out at 548. Further, the inhibition in test [1] is 7.7% (inactive); in test [3] it was -14.4% (inactive); in test [7] it was 4.92% (inactive); in test [8], -6.84% (inactive). The inhibition of aggregation in test [2] is -9.9% (inactive). Further, the nuclei count in test [2] and in test [3] was 104% throughout. Besides, the figures for the fluorescence slope in test [4] and in test [6] were -0.572 (inactive) and 0.00723 (inactive), respectively. Besides, the NADPH fluorescence slope in test [5] is -3.1e-05 (inactive).
In the case of `CCOC(=O)C1CCCN(C(=O)c2ccc(CS(=O)(=O)Cc3ccccc3C)o2)C1` (centres undefined), in test [1], the cell count stood at 419. In addition, the inhibition in test [1] is 10.9% (inactive); in test [3] it was -57.8% (inactive); in test [7], -2.6% (inactive); in test [8], 5.13% (inactive). The inhibition of aggregation in test [2] is 19.5% (inactive). Also, the values for the nuclei count in test [2] and in test [3] were 76.5% and 93.9%, respectively. Besides, the fluorescence slope in test [4] is -0.595 (inactive); in test [6], 0.00695 (inactive). For the same molecule, in test [5], the NADPH fluorescence slope was 4.2e-06 (inactive).
For the molecule `Cc1cc(S(=O)(=O)n2cnc3ccccc32)c(C)cc1Cl`, in test [1], the cell count was found to be 449. Further, the inhibition in test [1] is -11.9% (inactive); in test [3] it was 8% (inactive); in test [7], 1.42% (inactive); in test [8], 14.8% (inactive). Moreover, in test [2], the inhibition of aggregation was 25.3% (inactive). Moreover, the nuclei count in test [2] came out at 78%; in test [3], 113%. In addition, the fluorescence slope in test [4] is -0.473 (inactive); in test [6], 0.00564 (inactive). The NADPH fluorescence slope in test [5] was 1.7e-06 (inactive).
Regarding `CN1CCCc2cc(C#N)c(=O)[nH]c21`, the cell count in test [1] was found to be 492. Further, the inhibition was -9.7% (inactive) in test [1], 3.9% (inactive) in test [3], 11.5% (inactive) in test [7] and 14% (inactive) in test [8]. Further, in test [2], the inhibition of aggregation is -0.4% (inactive). Besides, the nuclei count is 108% in test [2] and 85% in test [3]. The fluorescence slope is -0.117 (active) in test [4] and 0.00776 (inactive) in test [6]. For the same molecule, the NADPH fluorescence slope in test [5] was 1e-05 (inactive).
Regarding `O=C(c1ccco1)N1CCN(C(=O)c2ccc(Cn3cc(Br)cn3)o2)CC1`, the cell count in test [1] is 371. Further, the inhibition in test [1] was 2.6% (inactive); in test [3], -21.6% (inactive); in test [7] it was 13.3% (inactive); in test [8], 12.9% (inactive). In test [2], the inhibition of aggregation is 9.6% (inactive). The nuclei count is 102% in test [2] and 105% in test [3]. Besides, the figures for the fluorescence slope in test [4] and in test [6] were -0.456 (inactive) and 0.00591 (inactive), respectively. For the same molecule, the NADPH fluorescence slope in test [5] was -4.2e-05 (inactive).
Consider `COC(=O)c1[nH]c2ccccc2c1NC(=O)CN1CCC(C(N)=O)(N2CCCCC2)CC1`, for which the cell count in test [1] amounted to 259. Moreover, the inhibition in test [1] is 3.8% (inactive); in test [3], -114% (inactive); in test [7], 20.8% (inactive); in test [8] it was 30.6% (inactive). Also, in test [2], the inhibition of aggregation was 6.6% (inactive). Besides, the nuclei count amounted to 72.7% in test [2] and 168% in test [3]. Moreover, the fluorescence slope in test [4] was -0.598 (inactive); in test [6] it was 0.00286 (inactive). Also, the NADPH fluorescence slope in test [5] is -1.9e-05 (inactive).
